High-throughput results from PubChem.
This is a sample that favours compounds with a hit; in the whole collection about 2.2% have one here.
PMI act hi M6P = increases human PMI activity with near-saturating mannose 6-phosphate | 190,000 tested, 0.34% active | AID 1216 | activation factor at 20 µM | coupled PMI enzyme assay, resazurin fluorescence, 20 min; hits give high values; 1 = untreated enzyme, 0 = substrate-free blank | P34949;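 active = activation factor of 2 or more at 20 µM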
Target sequence (P34949 whole entry, looked up): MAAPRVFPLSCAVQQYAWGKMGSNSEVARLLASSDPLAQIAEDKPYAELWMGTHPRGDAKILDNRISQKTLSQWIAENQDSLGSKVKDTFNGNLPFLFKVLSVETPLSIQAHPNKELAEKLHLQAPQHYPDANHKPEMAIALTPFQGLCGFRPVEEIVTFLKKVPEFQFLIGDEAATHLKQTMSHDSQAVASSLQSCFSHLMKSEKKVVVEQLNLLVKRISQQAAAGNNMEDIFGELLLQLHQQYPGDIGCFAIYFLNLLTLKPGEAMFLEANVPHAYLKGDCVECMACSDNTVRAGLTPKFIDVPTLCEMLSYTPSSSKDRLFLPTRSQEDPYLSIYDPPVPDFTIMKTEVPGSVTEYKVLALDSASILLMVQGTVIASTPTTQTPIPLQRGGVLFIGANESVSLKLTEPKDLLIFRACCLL
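Material: human phosphomannose isomerase with PGI, G6PDH, diaphorase coupling enzymes; amount: PMI at 15 ng/mL final; also added: Mannose-6-phosphate 1.0 mM (near-saturating) plus 0.22 mM NADP+; incubation: enzyme reaction with compound 20 min at room temperature; signal: resorufin fluorescence (Ex 544/Em 590 nm) from resazurin via diaphorase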
ROMK primary = modulators of human ROMK potassium channel; AID 1918; 130,000 tested, 2% active; Tet-inducible ROMK, thallium flux fluorescence; actives lie on both sides; P48048; B-score at 10 µM;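 active = signal ratio slope over the read window, or its plate-corrected B-score, at least 3 SD from the plate mean, either direction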;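 also: B-score of the F/F0 ratio slope over 7 to 12 s after thallium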
PMI activator = activators of human phosphomannose isomerase; P34949; purified human PMI, coupled resazurin fluorescence, 20 min; hits give high values; 1 = vehicle control, 0 substrate-free wells; activation factor at 20 µM; 190,000 tested, 0.005% active; AID 1214;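 active = activation factor of 2 or more at 20 µM, relative to plate controls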
Diaph act CS = activates diaphorase or chemically reduces, flagging diaphorase assay artifacts. 190,000 tested, 0.005% active. Diaphorase/resazurin coupled assay, resorufin fluorescence, 16 min; hits give high values; 1 = vehicle wells, 0 = NADH-free wells. AID 1229. activation factor at 20 µM;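 active = diaphorase activity raised at least twofold by the compound at 20 µM; inactive = activation factor below 2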
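Assay system: bacterial diaphorase enzyme (C. kluyveri) / Input: enzyme 0.07 U/mL final / Medium: 50 mM HEPES pH 7.4 with 4.542 mM MgCl2, 0.005% Tween 20 / Doses: single compound dose of 20 µM, 1% DMSO final / Incubation: 16 min enzyme reaction, ambient temperature / Signal: fluorescence, excitation 544 nm and emission 590 nm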
Diaph inh CS = counter-screen for diaphorase-based assays: diaphorase inhibitors and chemical oxidizers | inhibition, % at 20 µM | 190,000 tested, 0.69% active | diaphorase resazurin-to-resorufin fluorescence, NADH, 16 min; bacterial (C. kluyveri) enzyme, not human;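 active = primary screen inhibition at 20 µM above a set limit, cut at about 50% in these data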
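Test system: bacterial diaphorase enzyme (C. kluyveri); Quantity: 0.14 U/mL diaphorase, enzyme working solution; Times: reaction incubation of 16 min at room temperature; Measured by: fluorescence of resorufin formed from resazurin, Ex 544/Em 590 nm; Benchmarks: positive control minus NADH, DMSO neutral control.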
G6PDH CS = counter-screen for G6PDH assay hits: L. mesenteroides G6PDH inhibition | inhibition, % at 5 µM | Purified L. mesenteroides G6PDH, diaphorase/resazurin coupled fluorescence, 45 min | AID 1020 | 200,000 tested, 0.12% active; in the data active = inhibition above about 50%
ROMK retest = human ROMK channel modulation, retest confirmation; shares compounds with ROMK primary; ROMK thallium flux, fluorescence ratio; hits give low values; normalized thallium flux (F/F0 slope) at 10 µM; 3,000 tested, 54% active;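 active = Flux at 10 µM at least 3 SD below or above vehicle control mean in one or both replicates; inconclusive = no clear call, values can overlap the other calls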
A number is an active result; 0 = inactive; ? = inconclusive; - = no result given.

SMILES	PMI act hi M6P	ROMK primary	PMI activator	Diaph act CS	Diaph inh CS	G6PDH CS	ROMK retest
N=C1/C(=C\c2ccc(-c3cc(Cl)cc(Cl)c3)o2)C(=O)N=C2SC=C(c3ccccc3)N12	0	-	0	0	0	0	-
Cc1cc(C)cc(NC(=O)N2CCN(C/C=C/c3ccccc3)CC2)c1	0	-4.23	0	0	0	0	0.067
CN(C)CCNC(=O)/C(=C/c1ccc(-c2cccc(Cl)c2)o1)NC(=O)c1ccccc1	0	-3.65	0	0	0	0	0.0559
O=C(CNc1cccc2ccccc12)N/N=C/c1ccc(C(=O)O)cc1	0	0	0	0	0	0	-
COc1ccc(C(=O)CSc2ccccc2C(=O)O)cc1	0	0	0	0	0	0	-
CC(C)CCNC(=O)C(c1ccc(O)cc1)N(Cc1cccs1)C(=O)C1COc2ccccc2O1 (centres undefined)	0	-2.8	0	0	0	0	0.061
CN(C)c1nc(Oc2ccc(OCCOc3ccccc3)nn2)nc(N(C)C)n1	0	0	0	0	0	0	-
CNS(=O)(=O)c1cccc(C(=O)OCC(=O)N(Cc2ccccc2)C(C)(C)C)c1	0	0	0	0	0	0	-
CCCCN(CCCC)C(=O)CSc1nnc2n(C)c(=O)c3c4c(sc3n12)CCCC4	0	-3.6	0	0	0	0	0.049
CCOC(=O)c1c(NC(=S)Nc2ccc(Cl)cc2)sc(C)c1C	0	0	0	0	0	0	-
CC(=O)N1CCN(C(=O)CSc2nc3c(cnn3-c3ccccc3)c(=O)[nH]2)CC1	0	0	0	0	0	0	-
N#Cc1cccc(N=c2ssnc2Cl)c1	0	-3.95	0	0	0	0	0.0653
O=C(CN(C1CCCCC1)S(=O)(=O)c1ccc(F)cc1)Nc1ccc2c(c1)OCO2	0	-3.28	0	0	0	0	0.0643
O=C(Nc1ccc(N2CCN(c3ncccc3C(F)(F)F)CC2)nc1)c1cccs1	-	-	-	-	-	-	0
NC(=O)CCC(NC(=O)c1ccc(Cl)cc1)C(=O)O (centres undefined)	0	0	0	0	0	0	-
Oc1c(Br)cc(Cl)cc1C=Nc1ccccc1Br	0	3.5	0	0	0	0	?
CC(C(Sc1ccccc1N)c1ccccc1)[N+](=O)[O-] (centres undefined)	-	-5.1	-	-	-	-	0.042
COc1ccc(C(=O)Nc2ccccc2C(=O)O)cc1Cl	0	0	0	0	0	0	-
O=C(CN(C1CCCCC1)S(=O)(=O)c1ccc(F)cc1)NCCCO	0	0	0	0	0	0	-
CCn1cc(C(=O)N2CCN(c3cccc(Cl)c3)CC2)c2cc(OC)c(OC)cc2c1=O	0	1.3	0	0	0	0	0
COCCOC(=O)C1=C(C)NC2=C(C(=O)CCC2)C1c1cc2c(cc1Br)OCO2 (centres undefined)	0	0	0	0	0	0	-
O=C(CCN1C(=O)C2CCCCC2C1=O)Nc1ccc(F)c(F)c1F (centres undefined)	0	0	0	0	0	0	-
CCC(C)(C)c1ccc(OCCCC[n+]2cccc(C)c2)c(C(C)(C)CC)c1	0	-4.07	0	0	0	0	0.0466
O=C(CSc1nnc(Cn2c(=O)sc3ccccc32)n1CCc1ccccc1)N1CCCC1	0	-	0	0	0	0	0
O=C(/C=C/c1ccc(Br)cc1)N1CCN(c2cccc(C(F)(F)F)c2)CC1	0	-	0	0	0	0	0
SMILES	PMI act hi M6P	ROMK primary	PMI activator	Diaph act CS	Diaph inh CS	G6PDH CS	ROMK retest
CCOC(=O)C(C)Oc1cccc2c(=O)n(CC(=O)NCc3ccco3)ccc12 (centres undefined)	0	-	0	0	0	0	0
Cc1cccc(-c2nc(CSCC(=O)N3CCN(c4ccccn4)CC3)c(C)o2)c1	0	-4.3	0	0	0	0	0.053
CCOC(=O)Cc1csc(SCC(=O)Nc2cc(C)ccc2OC)n1	0	0	0	0	0	0	-
CCn1cc(C(=O)N2CCN(c3ccc(F)cc3)CC2)c2cc(OC)c(OC)cc2c1=O	0	0	0	0	0	0	0
Cc1noc(NS(=O)(=O)c2ccc(N/C=C\C(=O)c3ccc(Br)cc3)cc2)c1C	0	6	0	0	0	0	0.099
CC1(C)N=C(N)N=C(N)N1c1ccc(OCCCOc2ccccc2)c(Cl)c1	-	-3.1	-	-	-	-	0.06
CCOc1c(Cl)cc(C(=O)Nc2ccccc2C(=O)O)cc1Cl	0	-3.6	0	0	0	0	0.054
Cc1ccc(-c2csc(/C(C#N)=C(\O)CCl)n2)cc1	0	-3.32	0	0	0	0	?
O=c1[nH]cnc2cc(-c3ccccc3)sc12	0	0	0	0	0	0	-
O=C(CN1CCC(c2nc3ccccc3s2)CC1)NCc1cccs1	0	-	0	0	0	0	0.06
CCCN1Cc2cccc(C(=O)N3CCN(c4cc(Cl)ccc4C)CC3)c2C1=O	0	-	0	0	0	0	?
O=C(CP(=O)(c1ccccc1)c1ccccc1)N/N=C/c1cc(Br)cc(Br)c1O	0	-	0	0	0	0	-
Cc1c(Cl)cccc1NC(=O)CNC(=O)c1ccc(F)cc1	0	-	0	0	0	0	?
COc1cccc(CN2CCC(C(=O)N3CCC(C)CC3)CC2)c1	0	0	0	0	0	0	-
COc1ccccc1NC(=O)COC(=O)c1ccccc1C(=O)N1CCN(c2ccccc2)CC1	0	0	0	0	0	0	-
CN1C(=O)C2C(c3ccc(N(C)C)cc3)NN(Cc3ccccc3)C2C1=O (centres undefined)	0	0	0	0	0	0	-
CC(=O)N1CC23C=CC(CC2CC12CCCCCC2)O3 (centres undefined)	0	-	0	0	0	0	-
CSc1ccc(Cl)c(C(=O)OCC(=O)Nc2ccccc2OC(F)F)c1	0	0	0	0	0	0	-
CN(C)c1ccc(/C=N/n2c(-c3ccccc3Br)n[nH]c2=S)cc1	-	0	-	-	-	-	-
CN(CC(=O)NCc1ccccc1Cl)CC(=O)Nc1cccc(F)c1	0	0	0	0	0	0	-
COc1ccc(/C=C/CN2CCC(CO)(Cc3ccccc3Cl)CC2)cc1	0	-1.8	0	0	0	0	0.063
Cc1cc(N=Cc2c(O)n(-c3ccc(C)c(C)c3)c(=O)c3ccccc23)no1	0	0	0	0	0	0	-
CN(C)c1ccc2c(O)cc(=O)n(C)c2c1	0	0	0	0	60	0	-
COc1ccc(CCNC(=O)COC(=O)c2ccc(N3CCCC3=O)cc2)cc1	0	1.4	0	0	0	0	0
CN=C1S/C(=C\c2cn(CC(=O)OC)c3ccccc23)C(=O)N1C	0	0.78	0	0	0	0	0
CCOC(=O)c1ccc(NC(=O)c2c(NC(=O)CCC(=O)O)sc3c2CCCCC3)cc1	0	-	0	0	0	0	-
CCc1ccc(/C=C2/C(=O)N(C)C(=S)N2CC(=O)OC)s1	0	0	0	0	0	0	-
